Measurements: ChEMBL document CHEMBL1134554, “Design, synthesis, and structure-activity relationships of macrocyclic hydroxamic acids that inhibit tumor necrosis factor alpha release in vitro and in vivo” (J Med Chem, 2001)
Each block holds one molecule with its values, some of them ahead of it.

Key:
[1] = biological target: Disintegrin and metalloproteinase domain-containing protein 17 (Homo sapiens, UniProt P78536)
Interstitial collagenase = biological target: T1, Interstitial collagenase (Homo sapiens, UniProt P03956); test: In vitro inhibition of human MMP-1.
T1 sequence (P03956 whole entry): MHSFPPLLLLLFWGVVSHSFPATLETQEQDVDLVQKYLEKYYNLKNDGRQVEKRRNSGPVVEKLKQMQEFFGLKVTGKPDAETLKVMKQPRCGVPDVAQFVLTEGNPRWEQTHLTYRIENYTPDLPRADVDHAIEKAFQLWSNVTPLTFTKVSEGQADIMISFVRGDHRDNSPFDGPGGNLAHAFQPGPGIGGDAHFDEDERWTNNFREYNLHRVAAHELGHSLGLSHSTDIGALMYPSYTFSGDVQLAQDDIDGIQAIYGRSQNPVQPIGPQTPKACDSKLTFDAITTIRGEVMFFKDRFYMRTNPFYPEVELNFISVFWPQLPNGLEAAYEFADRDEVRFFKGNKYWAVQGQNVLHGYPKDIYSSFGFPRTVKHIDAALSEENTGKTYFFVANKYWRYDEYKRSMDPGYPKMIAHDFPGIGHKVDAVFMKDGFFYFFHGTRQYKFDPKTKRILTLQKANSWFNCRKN

Stromelysin-1 = Stromelysin-1 (Homo sapiens, UniProt P08254); test: Inhibition of human MMP-3.
Stromelysin-1, sequence (P08254 whole entry): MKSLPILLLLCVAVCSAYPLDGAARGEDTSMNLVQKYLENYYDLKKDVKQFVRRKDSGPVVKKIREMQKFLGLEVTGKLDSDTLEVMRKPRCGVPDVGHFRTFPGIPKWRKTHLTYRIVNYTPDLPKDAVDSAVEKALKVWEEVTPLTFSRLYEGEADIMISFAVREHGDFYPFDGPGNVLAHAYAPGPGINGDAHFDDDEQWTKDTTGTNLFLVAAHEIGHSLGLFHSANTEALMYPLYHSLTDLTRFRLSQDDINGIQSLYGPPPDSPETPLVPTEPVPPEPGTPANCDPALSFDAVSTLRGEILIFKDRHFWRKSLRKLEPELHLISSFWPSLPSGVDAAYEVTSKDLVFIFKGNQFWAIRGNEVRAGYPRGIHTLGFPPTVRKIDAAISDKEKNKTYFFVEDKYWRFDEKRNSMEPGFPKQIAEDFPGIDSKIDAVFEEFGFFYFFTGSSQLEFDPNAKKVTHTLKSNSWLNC

Mus musculus [2] = test: Compound at an oral dose of 30 mg/Kg was tested for the inhibition of LPS-stimulated TNF-alpha release in mouse; type: functional
Procedure, shortened: (§1)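 Mice dosed orally at time zero, then immediately given ip D-galactosamine 20 mg plus LPS 10 μg. One hour later, animals anesthetized and bled by cardiac puncture. Plasma TNF-α quantified by mouse-specific ELISA.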

[3] = biological target: Matrix metalloproteinase-9 (Homo sapiens, UniProt P14780); test: In vitro inhibition of human MMP-9.
Matrix metalloproteinase-9, sequence (P14780 whole entry): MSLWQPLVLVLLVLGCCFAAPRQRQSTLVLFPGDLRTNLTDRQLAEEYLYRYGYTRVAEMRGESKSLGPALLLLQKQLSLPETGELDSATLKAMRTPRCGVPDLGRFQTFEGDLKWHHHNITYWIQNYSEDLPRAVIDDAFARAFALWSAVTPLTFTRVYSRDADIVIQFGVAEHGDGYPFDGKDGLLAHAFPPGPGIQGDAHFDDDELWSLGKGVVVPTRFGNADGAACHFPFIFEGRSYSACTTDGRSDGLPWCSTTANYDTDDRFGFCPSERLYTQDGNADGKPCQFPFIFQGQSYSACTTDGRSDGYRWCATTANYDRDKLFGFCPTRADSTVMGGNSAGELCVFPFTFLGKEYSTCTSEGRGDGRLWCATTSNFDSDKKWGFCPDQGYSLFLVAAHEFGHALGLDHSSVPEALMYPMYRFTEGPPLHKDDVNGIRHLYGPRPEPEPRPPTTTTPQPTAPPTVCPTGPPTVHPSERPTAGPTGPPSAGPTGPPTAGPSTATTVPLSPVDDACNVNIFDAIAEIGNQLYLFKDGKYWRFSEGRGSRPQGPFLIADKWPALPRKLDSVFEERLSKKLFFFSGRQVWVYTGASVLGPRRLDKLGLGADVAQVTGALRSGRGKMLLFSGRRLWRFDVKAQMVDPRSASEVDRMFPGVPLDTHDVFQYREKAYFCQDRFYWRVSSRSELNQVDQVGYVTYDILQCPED

Mus musculus [4] = test: Compound at an oral dose of 100 mg/Kg was tested for the inhibition of LPS-stimulated TNF-alpha release in mouse; type: functional
Procedure, shortened: as §1

[5] = biological target: Matrix metalloproteinase-15 (Homo sapiens, UniProt P51511); test: Inhibition of matrix metalloprotease-15
Matrix metalloproteinase-15, sequence (P51511 whole entry): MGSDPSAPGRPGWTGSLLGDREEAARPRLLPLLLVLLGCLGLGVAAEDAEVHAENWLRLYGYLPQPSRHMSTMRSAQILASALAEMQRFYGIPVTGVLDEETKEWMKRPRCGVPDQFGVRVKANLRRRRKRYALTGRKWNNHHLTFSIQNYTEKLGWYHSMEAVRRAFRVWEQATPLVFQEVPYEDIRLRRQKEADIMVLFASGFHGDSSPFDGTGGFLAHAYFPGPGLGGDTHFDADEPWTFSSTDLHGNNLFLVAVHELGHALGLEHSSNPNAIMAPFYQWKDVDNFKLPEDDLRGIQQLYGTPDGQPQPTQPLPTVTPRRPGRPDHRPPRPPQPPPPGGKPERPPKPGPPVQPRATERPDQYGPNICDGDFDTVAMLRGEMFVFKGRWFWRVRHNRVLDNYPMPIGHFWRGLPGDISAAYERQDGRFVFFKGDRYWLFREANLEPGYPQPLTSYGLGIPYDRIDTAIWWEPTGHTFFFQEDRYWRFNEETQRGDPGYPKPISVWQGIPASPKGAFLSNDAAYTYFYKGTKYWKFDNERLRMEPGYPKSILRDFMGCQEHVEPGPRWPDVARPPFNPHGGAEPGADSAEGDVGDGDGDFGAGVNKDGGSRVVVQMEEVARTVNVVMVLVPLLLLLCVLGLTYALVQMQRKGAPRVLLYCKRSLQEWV

[6] = Pharmacokinetic data in Beagle dogs at 2.0 mg/kg oral dose; type: ADME, organism-based, Canis lupus familiaris; design: dose 2 mg/kg, route oral; conditions: dog, in vivo
[7] = biological target: Matrix metalloproteinase-16 (Homo sapiens, UniProt P51512); test: Inhibition of matrix metalloprotease-16
Matrix metalloproteinase-16, sequence (P51512 whole entry): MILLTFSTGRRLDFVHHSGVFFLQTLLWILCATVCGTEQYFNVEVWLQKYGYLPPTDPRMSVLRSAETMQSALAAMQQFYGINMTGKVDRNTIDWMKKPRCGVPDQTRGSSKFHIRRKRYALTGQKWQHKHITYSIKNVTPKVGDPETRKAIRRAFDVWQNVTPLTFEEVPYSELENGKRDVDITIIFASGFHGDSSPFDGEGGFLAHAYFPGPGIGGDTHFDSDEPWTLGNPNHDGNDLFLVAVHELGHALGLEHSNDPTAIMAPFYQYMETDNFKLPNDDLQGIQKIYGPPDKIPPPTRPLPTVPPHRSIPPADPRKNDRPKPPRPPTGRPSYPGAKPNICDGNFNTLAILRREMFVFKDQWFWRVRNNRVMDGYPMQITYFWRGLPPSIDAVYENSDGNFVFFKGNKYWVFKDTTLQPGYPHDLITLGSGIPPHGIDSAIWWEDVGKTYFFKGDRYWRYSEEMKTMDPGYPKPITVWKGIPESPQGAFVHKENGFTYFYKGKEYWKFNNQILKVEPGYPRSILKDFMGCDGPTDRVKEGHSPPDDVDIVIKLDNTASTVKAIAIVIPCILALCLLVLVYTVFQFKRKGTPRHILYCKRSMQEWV

[8] = Pharmacokinetic data in Beagle dogs at 2.0 mg/kg oral dose.; type: ADME, organism-based, Canis lupus familiaris; design: dose 2 mg/kg, route oral; conditions: dog, in vivo
Matrilysin = biological target: T2, Matrilysin (Homo sapiens, UniProt P09237); test: Inhibition of matrix metalloprotease-7
T2 sequence (P09237 whole entry): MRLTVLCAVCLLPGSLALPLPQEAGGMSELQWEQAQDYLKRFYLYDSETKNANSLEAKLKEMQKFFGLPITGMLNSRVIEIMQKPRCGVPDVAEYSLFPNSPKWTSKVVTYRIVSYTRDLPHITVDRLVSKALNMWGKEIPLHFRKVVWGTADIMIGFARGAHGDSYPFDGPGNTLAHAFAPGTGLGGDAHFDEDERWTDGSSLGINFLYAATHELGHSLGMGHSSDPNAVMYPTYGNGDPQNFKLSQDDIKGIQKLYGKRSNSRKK

[9] = Maximal plasma concentration in Beagle dogs after 0.5 mg/kg intravenous dose.; type: ADME, organism-based, Canis lupus familiaris; design: dose 0.5 mg/kg, route intravenous; conditions: dog
Procedure, shortened: (§2)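 Male beagle dogs (~10 kg), two per compound, dosed iv in 10% ethanol solution. Blood sampled before dosing and at 1, 2, 4, 6, 8, 12 and 24 h after. Plasma levels measured by LC/MS/MS after solid-phase extraction (detection limit 10 nM). Parameters reported as mean.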

[10] = Pharmacokinetic data in Beagle dogs at 0.5 mg/kg intravenous dose.; type: ADME, organism-based, Canis lupus familiaris; design: dose 0.5 mg/kg, route intravenous; conditions: dog, in vivo
Procedure, shortened: as §2

[11] = Pharmacokinetic data in Beagle dogs at 0.5 mg/kg i.v. dose and 2.0 mg/kg p.o. dose; type: ADME, organism-based, Canis lupus familiaris; conditions: dog, in vivo, po
[12] = biological target: Matrix metalloproteinase-14 (Homo sapiens, UniProt P50281); test: Inhibition of matrix metalloprotease-14

Disintegrin and metalloproteinase domain-containing protein 17, sequence (P78536 whole entry, the tested form may be a part): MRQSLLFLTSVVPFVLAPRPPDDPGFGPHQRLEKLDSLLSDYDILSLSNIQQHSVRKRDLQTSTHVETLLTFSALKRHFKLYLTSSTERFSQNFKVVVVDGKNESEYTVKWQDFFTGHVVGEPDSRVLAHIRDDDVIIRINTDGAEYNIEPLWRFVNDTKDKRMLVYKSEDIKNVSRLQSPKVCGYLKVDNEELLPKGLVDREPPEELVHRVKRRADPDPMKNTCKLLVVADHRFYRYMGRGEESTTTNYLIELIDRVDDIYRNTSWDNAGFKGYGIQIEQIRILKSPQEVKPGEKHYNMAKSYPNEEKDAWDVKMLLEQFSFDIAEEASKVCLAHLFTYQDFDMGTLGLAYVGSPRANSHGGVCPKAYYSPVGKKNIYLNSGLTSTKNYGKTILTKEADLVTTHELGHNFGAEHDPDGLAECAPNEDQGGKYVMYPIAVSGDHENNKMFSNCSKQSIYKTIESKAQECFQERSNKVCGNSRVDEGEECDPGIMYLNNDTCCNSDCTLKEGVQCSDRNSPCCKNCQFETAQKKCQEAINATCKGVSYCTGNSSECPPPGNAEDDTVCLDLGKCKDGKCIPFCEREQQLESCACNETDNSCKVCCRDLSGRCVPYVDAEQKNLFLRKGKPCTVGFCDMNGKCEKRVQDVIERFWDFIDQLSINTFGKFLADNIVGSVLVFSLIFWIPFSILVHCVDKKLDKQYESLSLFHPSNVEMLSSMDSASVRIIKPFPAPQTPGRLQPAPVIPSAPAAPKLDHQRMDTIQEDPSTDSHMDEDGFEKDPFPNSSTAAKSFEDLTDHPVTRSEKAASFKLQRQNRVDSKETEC

IC50 [1]: 400 nM
SMILES: CC(C)C[C@H]1C(=O)N[C@H](C(=O)NCC(=O)N(C)C)Cc2ccc(cc2)OCCC[C@@H]1C(=O)NO
inhibition in vivo at 30 mg/kg (Mus musculus [2]): 45%

IC50 [1]: 3800 nM
Ki (Interstitial collagenase): < 1 nM
Ki [3]: 3.9 nM
Ki (Stromelysin-1): 3 nM
SMILES: CNC(=O)[C@@H]1CCCCN(C)C(=O)CO[C@H](C(=O)NO)[C@@H](CC(C)C)C(=O)N1

IC50 [1]: 200 nM
SMILES: CC(C)C[C@H]1C(=O)N[C@H](C(=O)NCC(=O)NC(C)(C)C)Cc2ccc(cc2)OCCC[C@@H]1C(=O)NO
inhibition in vivo at 30 mg/kg (Mus musculus [2]): 21%

IC50 [1]: 1000 nM
Ki (Interstitial collagenase): < 1 nM
Ki [3]: 1.1 nM
SMILES: CNC(=O)[C@@H]1CCCCNC(=O)OCCC[C@H](C(=O)NO)[C@@H](CC(C)C)C(=O)N1

IC50 [1]: 2400 nM
Ki (Interstitial collagenase): 1.8 nM
Ki [3]: 3.3 nM
Ki (Stromelysin-1): 16.2 nM
SMILES: CNC(=O)[C@@H]1CCCc2ccc(cc2)OCCC[C@H](C(=O)NO)[C@@H](CC(C)C)C(=O)N1

IC50 [1]: 210 nM
SMILES: CNC(=O)[C@@H](CCCCNC(=O)OC(C)(C)C)NC(=O)[C@@H]1CCCCNC(=O)OCCC[C@H](C(=O)NO)[C@@H](CC(C)C)C(=O)N1

IC50 [1]: 2300 nM
Ki (Interstitial collagenase): < 1 nM
Ki [3]: < 1 nM
SMILES: CNC(=O)[C@@H]1CCCCN(C)C(=O)OCCC[C@H](C(=O)NO)[C@@H](CC(C)C)C(=O)N1

IC50 [1]: 700 nM
SMILES: CC(C)C[C@H]1C(=O)N[C@H](C(=O)NC(C)C)Cc2ccc(cc2)OCCC[C@@H]1C(=O)NO

IC50 [1]: 490 nM
SMILES: COc1ccc2[nH]cc(CCNC(=O)[C@@H]3CCCCNC(=O)OCCC[C@H](C(=O)NO)[C@@H](CC(C)C)C(=O)N3)c2c1

IC50 [1]: 1400 nM
SMILES: CNC(=O)[C@@H]1CCCCN(C(=O)OC(C)(C)C)CCC[C@H](C(=O)NO)[C@@H](CC(C)C)C(=O)N1

IC50 [1]: 830 nM
SMILES: CNC(=O)[C@@H](CCCCN)NC(=O)[C@@H]1Cc2ccc(cc2)OCCC[C@H](C(=O)NO)[C@@H](CC(C)C)C(=O)N1

Ki [5]: 71 nM
half-life [6]: 2.2 h
Ki [7]: 107 nM
AUC [8]: 1910 ng·h/mL
Ki (Matrilysin): 1.5 nM
Ki (Interstitial collagenase): 13 nM
Cmax [9]: 667 ng/mL
AUC [10]: 2080 ng·h/mL
Tmax [10]: 1.25 h
clearance [10]: 4.83 mL/min/kg
half-life [10]: 1 h
Vd ([10]; read-out: Vss): 0.33 L/kg
Ki [3]: 1.2 nM
Ki (Stromelysin-1): 7.8 nM
bioavailability [11]: 23%
Ki [12]: 140 nM
SMILES: CC(C)C[C@H]1C(=O)N[C@H](C(=O)NCC(=O)N2CCOCC2)CCCCNC(=O)OCCC[C@@H]1C(=O)NO

IC50 [1]: 300 nM
SMILES: Cc1csc(NC(=O)[C@@H]2CCCCN(C)C(=O)OCCC[C@H](C(=O)NO)[C@@H](CC(C)C)C(=O)N2)n1

IC50 [1]: 270 nM
SMILES: CNC(=O)[C@@H](C)NC(=O)[C@@H]1CCCCNC(=O)OCCC[C@H](C(=O)NO)[C@@H](CC(C)C)C(=O)N1

IC50 [1]: 1600 nM
Ki (Interstitial collagenase): 1.4 nM
Ki [3]: 3.6 nM
SMILES: CNC(=O)[C@@H]1CCCCNC(=O)CC[C@H](C(=O)NO)[C@@H](CC(C)C)C(=O)N1

IC50 [1]: 300 nM
SMILES: CC(C)C[C@H]1C(=O)N[C@H](C(=O)NCC(=O)N(C)C)CCCCN(C)C(=O)OCCC[C@@H]1C(=O)NO

IC50 [1]: 1000 nM
Ki (Interstitial collagenase): 5.3 nM
Ki [3]: 2.1 nM
Ki (Stromelysin-1): 48 nM
SMILES: CNC(=O)[C@@H]1CCc2ccc(cc2)OCCC[C@H](C(=O)NO)[C@@H](CC(C)C)C(=O)N1

IC50 [1]: 420 nM
SMILES: CNC(=O)CNC(=O)[C@@H]1CCCCN(C)C(=O)OCCC[C@H](C(=O)NO)[C@@H](CC(C)C)C(=O)N1

IC50 [1]: 460 nM
SMILES: CC(C)C[C@H]1C(=O)N[C@H](C(=O)NCC(=O)N2CCCC(C)(C)C2)Cc2ccc(cc2)OCCC[C@@H]1C(=O)NO

IC50 [1]: 1200 nM
SMILES: CNC(=O)[C@H](NC(=O)[C@@H]1CCCCNC(=O)OCCC[C@H](C(=O)NO)[C@@H](CC(C)C)C(=O)N1)C(C)(C)C

The next lines start with the molecule.

SMILES: CNC(=O)[C@@H]1CSc2ccccc2NC(=O)CO[C@H](C(=O)NO)[C@@H](CC(C)C)C(=O)N1
IC50 [1]: 8000 nM
Ki (Interstitial collagenase): < 1 nM
Ki (Stromelysin-1): 22.3 nM

SMILES: CNC(=O)[C@@H]1Cc2cn(c3ccccc23)CCCCO[C@H](C(=O)NO)[C@@H](CC(C)C)C(=O)N1
IC50 [1]: 3700 nM
Ki (Interstitial collagenase): < 1 nM
Ki (Stromelysin-1): 2.88 nM

SMILES: CCCCCC[C@H]1C(=O)N[C@H](C(=O)NCCc2ccc(S(N)(=O)=O)cc2)Cc2ccc(cc2)OCCC[C@@H]1C(=O)NO
IC50 [1]: 480 nM
inhibition in vivo at 30 mg/kg (Mus musculus [2]): 26%

SMILES: CCCCCC[C@H]1C(=O)N[C@H](C(=O)NC)Cc2ccc(cc2)OCCC[C@@H]1C(=O)NO
IC50 [1]: 2500 nM
inhibition in vivo at 100 mg/kg (Mus musculus [4]): 26%

SMILES: CCCCCC[C@H]1C(=O)N[C@H](C(=O)NCCCn2ccnc2)Cc2ccc(cc2)OCCC[C@@H]1C(=O)NO
IC50 [1]: 820 nM
inhibition in vivo at 30 mg/kg (Mus musculus [2]): 30%

SMILES: CNC(=O)[C@@H](Cc1ccc(OC)cc1)NC(=O)[C@@H]1Cc2ccc(cc2)OCCC[C@H](C(=O)NO)[C@@H](CC(C)C)C(=O)N1
IC50 [1]: 850 nM

SMILES: CCCCCC[C@H]1C(=O)N[C@H](C(=O)OC)Cc2ccc(cc2)OCCC[C@@H]1C(=O)NO
IC50 [1]: > 50000 nM

SMILES: CC(C)C[C@H]1C(=O)N[C@H](C(=O)NCC(=O)N2CCCC2)CCCCN(C)C(=O)OCCC[C@@H]1C(=O)NO
IC50 [1]: 400 nM

SMILES: CNC(=O)[C@@H](Cc1ccc(OC)cc1)NC(=O)[C@H](CC(C)C)[C@H](C)C(=O)NO
IC50 [1]: 1800 nM
Ki (Interstitial collagenase): < 1 nM
Ki [3]: < 1 nM

SMILES: COc1ccc2c(CCNC(=O)[C@@H]3CCCCNC(=O)OCCC[C@H](C(=O)NO)[C@@H](CC(C)C)C(=O)N3)c[nH]c2c1
IC50 [1]: 94 nM

SMILES: CCCCCC[C@H]1C(=O)N[C@H](C(=O)NCC(=O)NC)Cc2ccc(cc2)OCCC[C@@H]1C(=O)NO
IC50 [1]: 550 nM

SMILES: CC(C)C[C@H]1C(=O)N[C@H](C(=O)NCc2cccnc2)CCCCNC(=O)OCCC[C@@H]1C(=O)NO
IC50 [1]: 500 nM

SMILES: Cc1csc(NC(=O)CNC(=O)[C@@H]2CCCCN(C)C(=O)OCCC[C@H](C(=O)NO)[C@@H](CC(C)C)C(=O)N2)n1
IC50 [1]: 300 nM

SMILES: CCCCCC[C@H]1C(=O)N[C@H](C(=O)N[C@H](COC(C)(C)C)C(=O)NC)Cc2ccc(cc2)OCCC[C@@H]1C(=O)NO
IC50 [1]: 300 nM
inhibition in vivo at 30 mg/kg (Mus musculus [2]): 18%

SMILES: CC(C)C[C@H]1C(=O)N[C@H](C(=O)Nc2ccccc2)CCCCNC(=O)OCCC[C@@H]1C(=O)NO
IC50 [1]: 280 nM

SMILES: CC(C)C[C@H]1C(=O)N[C@H](C(=O)Nc2ccccn2)CCCCN(C)C(=O)OCCC[C@@H]1C(=O)NO
IC50 [1]: 200 nM

SMILES: CC(C)C[C@H]1C(=O)N[C@H](C(=O)NCC(=O)N2CCN(C)CC2)CCCCN(C)C(=O)OCCC[C@@H]1C(=O)NO
IC50 [1]: 120 nM

SMILES: CC(C)C[C@H]1C(=O)N[C@H](C(=O)NCc2ccccc2)CCCCNC(=O)OCCC[C@@H]1C(=O)NO
IC50 [1]: 740 nM

SMILES: CC(C)C[C@H]1C(=O)N[C@H](C(=O)NCC(=O)NC2CCC2)Cc2ccc(cc2)OCCC[C@@H]1C(=O)NO
IC50 [1]: 200 nM
inhibition in vivo at 30 mg/kg (Mus musculus [2]): 31%

SMILES: CCCCCC[C@H]1C(=O)N[C@H](C(=O)N[C@H](CCCCN)C(N)=O)Cc2ccc(cc2)OCCC[C@@H]1C(=O)NO
IC50 [1]: 760 nM
inhibition in vivo at 30 mg/kg (Mus musculus [2]): 36%

SMILES: CC(C)C[C@H]1C(=O)N[C@H](C(=O)NCc2ccccn2)CCCCNC(=O)OCCC[C@@H]1C(=O)NO
IC50 [1]: 700 nM
